Data published in ChEMBL document CHEMBL4393735, “Molecular modelling, synthesis, and biological evaluations of a 3,5-disubstituted isoxazole fatty acid analogue as a PPARα-selective agonist” (Bioorg Med Chem, 2019).
The source made the active and inactive calls.

Key:
[1] = biological target: T1, Peroxisome proliferator-activated receptor alpha (Homo sapiens) (UniProt Q07869); experiment: Agonist activity at full length human FLAG-tagged GAL4-DBD fused PPARalpha LBD (168 to 468 residues) expressed in COS1 cells at 25 to 50 uM measured after 18 hrs by dual luciferase reporter gene assay; assay type: cell-based
T1 sequence (whole entry): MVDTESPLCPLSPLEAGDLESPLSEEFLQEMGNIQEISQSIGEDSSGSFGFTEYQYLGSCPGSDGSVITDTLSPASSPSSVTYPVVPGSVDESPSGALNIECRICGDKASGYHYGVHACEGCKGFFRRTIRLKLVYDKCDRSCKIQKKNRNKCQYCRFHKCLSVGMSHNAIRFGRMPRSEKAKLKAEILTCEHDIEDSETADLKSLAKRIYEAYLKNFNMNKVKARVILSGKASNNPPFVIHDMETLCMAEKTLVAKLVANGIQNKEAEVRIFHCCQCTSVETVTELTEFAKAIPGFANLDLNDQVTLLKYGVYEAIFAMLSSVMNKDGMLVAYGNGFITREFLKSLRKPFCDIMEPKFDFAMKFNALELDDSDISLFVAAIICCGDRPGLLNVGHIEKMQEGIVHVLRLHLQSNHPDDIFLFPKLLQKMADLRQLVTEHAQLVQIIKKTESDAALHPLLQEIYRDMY
Procedure, shortened: (§1)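 COS-1 cells were transfected using Lipofectamine 2000 with GAL4-DBD–human NR-LBD plasmid, a 5×UAS-SV40 firefly luciferase reporter and pRL-CMV. After 6 h, cells were treated with 0, 25 or 50 μM in 0.1% DMSO (final) for 18 h. Firefly signal was normalized to Renilla, then to DMSO control and GAL4-only. Three biological replicates in quadruplicate, mean ± SEM, two-way ANOVA with Bonferroni.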

[2] = biological target: T2, Oxysterols receptor LXR-alpha (Homo sapiens) (UniProt Q13133); experiment: Agonist activity at full length human GAL4-DBD fused LXRalpha LBD (164 to 447 residues) expressed in COS1 cells at 25 to 50 uM measured after 18 hrs by dual luciferase reporter gene assay; assay type: cell-based; procedure, shortened: as §1
T2 sequence (whole entry): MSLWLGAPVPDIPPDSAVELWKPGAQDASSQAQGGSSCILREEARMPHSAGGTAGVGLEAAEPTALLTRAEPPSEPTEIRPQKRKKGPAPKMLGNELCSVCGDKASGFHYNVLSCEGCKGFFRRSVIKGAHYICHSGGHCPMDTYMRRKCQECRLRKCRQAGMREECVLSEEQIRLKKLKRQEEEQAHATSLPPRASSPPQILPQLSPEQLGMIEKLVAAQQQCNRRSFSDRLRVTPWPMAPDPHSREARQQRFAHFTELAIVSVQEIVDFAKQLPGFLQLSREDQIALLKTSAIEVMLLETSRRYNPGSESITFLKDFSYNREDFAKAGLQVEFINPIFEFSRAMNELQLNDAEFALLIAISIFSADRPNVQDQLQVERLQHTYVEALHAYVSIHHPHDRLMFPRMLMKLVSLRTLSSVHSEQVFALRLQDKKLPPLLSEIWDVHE

[3] = biological target: T3, Peroxisome proliferator-activated receptor alpha (Mus musculus) (UniProt P23204); experiment: Agonist activity at PPARalpha in C57BL/6N mouse primary hepatocytes assessed as SCD1 mRNA expression at 50 uM measured after 18 hrs by qRT-PCR analysis; assay type: cell-based
T3 sequence (whole entry): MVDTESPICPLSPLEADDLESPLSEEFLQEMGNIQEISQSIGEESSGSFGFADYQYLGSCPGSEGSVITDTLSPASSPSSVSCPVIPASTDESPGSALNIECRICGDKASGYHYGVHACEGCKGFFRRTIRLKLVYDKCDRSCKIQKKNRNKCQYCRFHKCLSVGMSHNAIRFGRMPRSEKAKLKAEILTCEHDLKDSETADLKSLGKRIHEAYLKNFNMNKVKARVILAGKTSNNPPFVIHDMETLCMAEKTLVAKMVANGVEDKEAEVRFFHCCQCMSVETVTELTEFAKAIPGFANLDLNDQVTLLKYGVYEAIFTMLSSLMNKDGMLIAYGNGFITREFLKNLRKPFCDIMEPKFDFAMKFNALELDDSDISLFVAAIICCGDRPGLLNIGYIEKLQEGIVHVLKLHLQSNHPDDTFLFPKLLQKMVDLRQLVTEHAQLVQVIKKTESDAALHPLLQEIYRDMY
Procedure, shortened: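 Treatment for 18 h at 50 μM (or 1 μM for the 1 μM agents), DMSO vehicle. Harvested for qPCR. mRNA normalized to TBP by the comparative threshold method, expressed relative to DMSO control. Two biological replicates run in duplicate, mean ± SEM. Primary hepatocytes came from male C57BL/6N mice aged 7–8 weeks, isolated by portal-vein perfusion and digestion, seeded on collagen I and used on day 2. HuH-7 cells were kept in DMEM with 10% FBS and ITS.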

[4] = system: SGBS; experiment: Upregulation of ACSL1 gene expression in human preadipocyte derived from Simpson-Golabi-Behmel syndrome (SGBS) patient at 25 uM measured for 12 days by qRT-PCR analysis; assay type: functional, cell-based
Procedure, shortened: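 SGBS cells were differentiated with serum-free induction medium containing 25 μM test agent, 2 μM rosiglitazone or 0.1% DMSO from day 0. IBMX and dexamethasone were removed on day 4 and medium was renewed on day 8. RNA was taken on days 0, 4, 8 and 12 for qPCR, normalized to TBP and to day 0. At least three biological replicates in duplicate, two-way ANOVA with Bonferroni.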

[5] = system: SGBS; experiment: Induction of adipocyte differentiation in human preadipocyte derived from Simpson-Golabi-Behmel syndrome (SGBS) patient assessed as lipid accumulation at 25 uM measured for 12 days by Oil red O staining based microscopic analysis; assay type: functional, cell-based
Procedure, shortened: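 Differentiation of SGBS preadipocytes was started in serum-free medium with transferrin, insulin, T3, hydrocortisol, IBMX and dexamethasone, plus 25 μM test agent, 2 μM rosiglitazone or 0.1% DMSO. On day 4 medium was switched to lack IBMX and dexamethasone, and it was renewed on day 8. Cells were fixed with 4% PFA and stained with 0.3% Oil Red O on days 0, 4, 8 and 12, then photographed.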

`CCCCCCCc1cc(CCCCCC(=O)O)no1` was tested, and the Activity [1] was “Active”, the Activity [2] was “inactive” and the Activity [3] was “Active”. For the same compound, the Activity [4] was “Active” and the Activity [5] was “Active”.
